Laboratory results taken from ChEMBL document CHEMBL5724801, “EUbOPEN Chemogenomics Library - Multiplex” (2024).
Several values for one entry are separate records, joined by “and”; a condition that tells them apart may be missing. Equal entries are not always repeated.

Tested on: U2OS
Assay: Multiplex assay against U2OS
Type: toxicity, cell-based
Conditions: human
Procedure, shortened: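 Live cells were stained at seeding with Hoechst33342, BioTracker Green Microtubule Cytoskeleton Dye, MitoTracker Red and Annexin V Alexa Fluor 680. Following compound addition, they were imaged on a CQ1 microscope at 37°C and 5% CO2 and gated by CellPathfinder machine learning into Hoechst high-intensity objects or normal cells, with normal cells split into healthy, pyknosed or fragmented nuclei and pyknosed cells into mitotic or apoptotic. Tubulin, mitochondrial-mass and membrane-permeability phenotypes are per cents of healthy-nucleus cells.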

[1] = 12 h, 1 µM, compound concentration 1 uM
[2] = 12 h, 10 µM, compound concentration 10 uM
[3] = 24 h, 1 µM, compound concentration 1 uM
[4] = 24 h, 10 µM, compound concentration 10 uM
[5] = 48 h, 1 µM, compound concentration 1 uM
[6] = 48 h, 10 µM, compound concentration 10 uM

SMILES: CN1CCC(C(=O)c2cccc(NC(=O)c3c(F)cc(F)cc3F)n2)CC1
- Population Apoptotic (%) [1]: 90% and 57%
- Population Fragmented Nuclei (%) [1]: 20%
- Population Healthy Nuclei (%) [1]: 70% and 71%
- Population Hoechst High Intensity Objects (%) [1]: 2% and 1%
- Population Membrane Permeable-Phenotype (%) [1]: 8% and 9%
- Population Mitochondria Different-Phenotype (%) [1]: 3% and 11%
- Population Normal (%) [1]: 97% and 98%
- Population Pyknosed Nuclei (%) [1]: 9% and 7%
- Population Tubulin-Different-Phenotype (%) [1]: 5% and 6%
- Total Cell Count [1]: 218 and 89
- Population Apoptotic (%) [2]: 65% and 64%
- Population Fragmented Nuclei (%) [2]: 27% and 14%
- Population Healthy Nuclei (%) [2]: 63% and 68%
- Population Hoechst High Intensity Objects (%) [2]: 1%
- Population Membrane Permeable-Phenotype (%) [2]: 14% and 15%
- Population Mitochondria Different-Phenotype (%) [2]: 13% and 18%
- Population Mitotic Cells (%) [2]: 34% and 35%
- Population Normal (%) [2]: 98%
- Population Pyknosed Nuclei (%) [2]: 9% and 16%
- Population Tubulin-Different-Phenotype (%) [2]: 12% and 15%
- Total Cell Count [2]: 270 and 103
- Population Apoptotic (%) [3]: 85% and 72%
- Population Fragmented Nuclei (%) [3]: 22% and 18%
- Population Healthy Nuclei (%) [3]: 67% and 71%
- Population Hoechst High Intensity Objects (%) [3]: 2% and 0%
- Population Membrane Permeable-Phenotype (%) [3]: 4% and 6%
- Population Mitochondria Different-Phenotype (%) [3]: 3% and 10%
- Population Mitotic Cells (%) [3]: 14% and 27%
- Population Normal (%) [3]: 97% and 99%
- Population Pyknosed Nuclei (%) [3]: 9%
- Population Tubulin-Different-Phenotype (%) [3]: 3% and 0%
- Total Cell Count [3]: 284 and 113
- Population Apoptotic (%) [4]: 82% and 66%
- Population Fragmented Nuclei (%) [4]: 21% and 15%
- Population Healthy Nuclei (%) [4]: 68%
- Population Hoechst High Intensity Objects (%) [4]: 2% and 5%
- Population Membrane Permeable-Phenotype (%) [4]: 8% and 10%
- Population Mitochondria Different-Phenotype (%) [4]: 9% and 15%
- Population Mitotic Cells (%) [4]: 17% and 33%
- Population Normal (%) [4]: 97% and 94%
- Population Pyknosed Nuclei (%) [4]: 9% and 15%
- Population Tubulin-Different-Phenotype (%) [4]: 5% and 10%
- Total Cell Count [4]: 298 and 126
- Population Apoptotic (%) [5]: 100% and 89%
- Population Fragmented Nuclei (%) [5]: 17% and 29%
- Population Healthy Nuclei (%) [5]: 70% and 57%
- Population Hoechst High Intensity Objects (%) [5]: 2% and 5%
- Population Membrane Permeable-Phenotype (%) [5]: 4% and 12%
- Population Mitochondria Different-Phenotype (%) [5]: 1% and 8%
- Population Mitotic Cells (%) [5]: 0% and 10%
- Population Normal (%) [5]: 97% and 94%
- Population Pyknosed Nuclei (%) [5]: 11% and 13%
- Population Tubulin-Different-Phenotype (%) [5]: 2% and 4%
- Total Cell Count [5]: 394 and 149
- Population Apoptotic (%) [6]: 85%
- Population Fragmented Nuclei (%) [6]: 18% and 15%
- Population Healthy Nuclei (%) [6]: 69%
- Population Hoechst High Intensity Objects (%) [6]: 3%
- Population Membrane Permeable-Phenotype (%) [6]: 8% and 16%
- Population Mitochondria Different-Phenotype (%) [6]: 3% and 10%
- Population Mitotic Cells (%) [6]: 14%
- Population Normal (%) [6]: 96%
- Population Pyknosed Nuclei (%) [6]: 12% and 14%
- Population Tubulin-Different-Phenotype (%) [6]: 3% and 8%
- Total Cell Count [6]: 398 and 189

SMILES: COc1c(C)cc(NC(=O)c2nn(Cc3ccc(F)cc3)c3c2CN(C(=O)c2ccc[nH]2)C[C@]3(C)C(N)=O)cc1C
- Population Apoptotic (%) [1]: 65% and 83%
- Population Fragmented Nuclei (%) [1]: 22% and 21%
- Population Healthy Nuclei (%) [1]: 65% and 72%
- Population Hoechst High Intensity Objects (%) [1]: 2%
- Population Membrane Permeable-Phenotype (%) [1]: 8%
- Population Mitochondria Different-Phenotype (%) [1]: 3% and 12%
- Population Mitotic Cells (%) [1]: 34% and 16%
- Population Normal (%) [1]: 97%
- Population Pyknosed Nuclei (%) [1]: 12% and 6%
- Population Tubulin-Different-Phenotype (%) [1]: 5% and 9%
- Total Cell Count [1]: 247 and 102
- Population Apoptotic (%) [2]: 33% and 60%
- Population Fragmented Nuclei (%) [2]: 26% and 11%
- Population Healthy Nuclei (%) [2]: 43% and 66%
- Population Hoechst High Intensity Objects (%) [2]: 9% and 8%
- Population Membrane Permeable-Phenotype (%) [2]: 77% and 54%
- Population Mitochondria Different-Phenotype (%) [2]: 90% and 97%
- Population Mitotic Cells (%) [2]: 66% and 39%
- Population Normal (%) [2]: 90% and 91%
- Population Pyknosed Nuclei (%) [2]: 29% and 21%
- Population Tubulin-Different-Phenotype (%) [2]: 95% and 100%
- Total Cell Count [2]: 223 and 119
- Population Apoptotic (%) [3]: 67% and 61%
- Population Fragmented Nuclei (%) [3]: 16% and 17%
- Population Healthy Nuclei (%) [3]: 71% and 70%
- Population Hoechst High Intensity Objects (%) [3]: 5% and 0%
- Population Membrane Permeable-Phenotype (%) [3]: 8% and 7%
- Population Mitochondria Different-Phenotype (%) [3]: 6% and 2%
- Population Mitotic Cells (%) [3]: 32% and 38%
- Population Normal (%) [3]: 94% and 99%
- Population Pyknosed Nuclei (%) [3]: 12% and 11%
- Population Tubulin-Different-Phenotype (%) [3]: 7% and 6%
- Total Cell Count [3]: 265 and 111
- Population Apoptotic (%) [4]: 66% and 65%
- Population Fragmented Nuclei (%) [4]: 26% and 13%
- Population Healthy Nuclei (%) [4]: 41% and 53%
- Population Hoechst High Intensity Objects (%) [4]: 12% and 7%
- Population Membrane Permeable-Phenotype (%) [4]: 46% and 49%
- Population Mitochondria Different-Phenotype (%) [4]: 92% and 91%
- Population Mitotic Cells (%) [4]: 33% and 34%
- Population Normal (%) [4]: 87% and 92%
- Population Pyknosed Nuclei (%) [4]: 31% and 33%
- Population Tubulin-Different-Phenotype (%) [4]: 94% and 91%
- Total Cell Count [4]: 216 and 123
- Population Apoptotic (%) [5]: 79% and 84%
- Population Fragmented Nuclei (%) [5]: 18% and 15%
- Population Healthy Nuclei (%) [5]: 68% and 70%
- Population Hoechst High Intensity Objects (%) [5]: 2% and 5%
- Population Membrane Permeable-Phenotype (%) [5]: 4% and 9%
- Population Mitochondria Different-Phenotype (%) [5]: 3% and 4%
- Population Mitotic Cells (%) [5]: 20% and 15%
- Population Normal (%) [5]: 97% and 94%
- Population Pyknosed Nuclei (%) [5]: 13%
- Population Tubulin-Different-Phenotype (%) [5]: 2% and 5%
- Total Cell Count [5]: 365 and 152
- Population Apoptotic (%) [6]: 84% and 87%
- Population Fragmented Nuclei (%) [6]: 31% and 22%
- Population Healthy Nuclei (%) [6]: 24% and 47%
- Population Hoechst High Intensity Objects (%) [6]: 17% and 9%
- Population Membrane Permeable-Phenotype (%) [6]: 69% and 50%
- Population Mitochondria Different-Phenotype (%) [6]: 85% and 81%
- Population Mitotic Cells (%) [6]: 15% and 12%
- Population Normal (%) [6]: 82% and 90%
- Population Pyknosed Nuclei (%) [6]: 44% and 29%
- Population Tubulin-Different-Phenotype (%) [6]: 90% and 80%
- Total Cell Count [6]: 212 and 150

SMILES: CSc1ccccc1N1CCN(CCCCCC(=O)NC2CCCc3ccccc32)CC1.Cl (stereo unspecified)
- Population Apoptotic (%) [1]: 62% and 36%
- Population Fragmented Nuclei (%) [1]: 22% and 24%
- Population Healthy Nuclei (%) [1]: 61% and 63%
- Population Hoechst High Intensity Objects (%) [1]: 9% and 3%
- Population Membrane Permeable-Phenotype (%) [1]: 73% and 51%
- Population Mitochondria Different-Phenotype (%) [1]: 71% and 85%
- Population Mitotic Cells (%) [1]: 37% and 63%
- Population Normal (%) [1]: 90% and 96%
- Population Pyknosed Nuclei (%) [1]: 15% and 11%
- Population Tubulin-Different-Phenotype (%) [1]: 88% and 72%
- Total Cell Count [1]: 222 and 101
- Population Apoptotic (%) [2]: 70% and 84%
- Population Fragmented Nuclei (%) [2]: 41% and 23%
- Population Healthy Nuclei (%) [2]: 39% and 55%
- Population Hoechst High Intensity Objects (%) [2]: 8% and 4%
- Population Membrane Permeable-Phenotype (%) [2]: 67% and 60%
- Population Mitochondria Different-Phenotype (%) [2]: 90% and 92%
- Population Mitotic Cells (%) [2]: 29% and 16%
- Population Normal (%) [2]: 91% and 95%
- Population Pyknosed Nuclei (%) [2]: 18% and 21%
- Population Tubulin-Different-Phenotype (%) [2]: 96% and 98%
- Total Cell Count [2]: 221 and 125
- Population Apoptotic (%) [3]: 54% and 58%
- Population Fragmented Nuclei (%) [3]: 22% and 25%
- Population Healthy Nuclei (%) [3]: 60% and 58%
- Population Hoechst High Intensity Objects (%) [3]: 6% and 2%
- Population Membrane Permeable-Phenotype (%) [3]: 63% and 46%
- Population Mitochondria Different-Phenotype (%) [3]: 63% and 74%
- Population Mitotic Cells (%) [3]: 45% and 41%
- Population Normal (%) [3]: 94% and 97%
- Population Pyknosed Nuclei (%) [3]: 17% and 15%
- Population Tubulin-Different-Phenotype (%) [3]: 75% and 63%
- Total Cell Count [3]: 250 and 111
- Population Apoptotic (%) [4]: 89% and 94%
- Population Fragmented Nuclei (%) [4]: 44% and 19%
- Population Healthy Nuclei (%) [4]: 28% and 44%
- Population Hoechst High Intensity Objects (%) [4]: 6% and 10%
- Population Membrane Permeable-Phenotype (%) [4]: 79% and 90%
- Population Mitochondria Different-Phenotype (%) [4]: 81% and 56%
- Population Mitotic Cells (%) [4]: 10% and 5%
- Population Normal (%) [4]: 93% and 89%
- Population Pyknosed Nuclei (%) [4]: 26% and 37%
- Population Tubulin-Different-Phenotype (%) [4]: 91% and 97%
- Total Cell Count [4]: 219 and 112
- Population Apoptotic (%) [5]: 64% and 95%
- Population Fragmented Nuclei (%) [5]: 25% and 28%
- Population Healthy Nuclei (%) [5]: 53% and 52%
- Population Hoechst High Intensity Objects (%) [5]: 8% and 5%
- Population Membrane Permeable-Phenotype (%) [5]: 42% and 41%
- Population Mitochondria Different-Phenotype (%) [5]: 56% and 63%
- Population Normal (%) [5]: 91% and 94%
- Population Pyknosed Nuclei (%) [5]: 21% and 18%
- Population Tubulin-Different-Phenotype (%) [5]: 50% and 44%
- Total Cell Count [5]: 272 and 137
- Population Apoptotic (%) [6]: 98% and 100%
- Population Fragmented Nuclei (%) [6]: 43% and 25%
- Population Healthy Nuclei (%) [6]: 18% and 20%
- Population Hoechst High Intensity Objects (%) [6]: 15% and 11%
- Population Membrane Permeable-Phenotype (%) [6]: 77% and 85%
- Population Mitochondria Different-Phenotype (%) [6]: 33% and 45%
- Population Mitotic Cells (%) [6]: 1% and 0%
- Population Normal (%) [6]: 84% and 88%
- Population Pyknosed Nuclei (%) [6]: 38% and 54%
- Population Tubulin-Different-Phenotype (%) [6]: 75% and 95%
- Total Cell Count [6]: 232 and 109
